PubChem BioAssay AID588399 (Southern Research Specialized Biocontainment Screening …, 2011)
Results filed as inconclusive are left out. Activity calls are given as the source filed them.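 The calls were made as follows: active = toxic compounds, with cells under 80% alive at a tested dose; inconclusive = one replicate called active, the other inactive; inactive = the rest.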

Tested on: Bladder 5637 cells viability, CellTiter-Glo, 72 h
Experiment: viability loss of bladder carcinoma 5637 line – cell-based, set 4, cytotoxicity control for bacterial capsule biogenesis inhibitors, dose response (AID 588399)
Conditions: not given
Method in brief: (§1)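 System: 5637 bladder carcinoma cells; Times: 72 h treatment; Detection: CellTiter-Glo luminescence.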

Structure (SMILES) | CC50 [µM]
O=C(Nc1cccnc1)c1ccc2ncsc2c1 | 28.3
O=C(Nc1nc2ccc(OC(F)(F)F)cc2s1)c1ccc(Br)s1 | 24.6
O=C(Nc1ccc(Cl)cc1)c1ccc2[nH]ccc2c1 | 14.1
COc1ccc2nc(NC(=O)c3ccc(Br)s3)[nH]c2c1 | 4.43
COc1ccc2nc(NC(=O)c3cc(Br)c(Br)s3)[nH]c2c1 | < 2.34

Tested on: not listed separately
Experiment: as above
Conditions: Bladder 5637 cells viability, CellTiter-Glo, 72 h; at 300 µM (top of the series)
Method in brief: as §1

Structure (SMILES) | viability
O=C(Nc1ccc(F)cc1)c1ccc2nc[nH]c2c1 | 83% (inactive)
O=C(Nc1ccccn1)c1ccc2nc[nH]c2c1 | 94.7% (inactive)
O=C(Nc1ccc(Br)cc1)c1ccc2ncsc2c1 | 142% (inactive)
COc1ccc(NC(=O)c2ccc3nc[nH]c3c2)cc1 | 104% (inactive)
O=C(NCc1ccco1)c1ccc2nc[nH]c2c1 | 111% (inactive)
